From PubChem BioAssay come the findings set out here.

As a reminder, the inhibition is the drop in the measured response relative to a control, in per cent.

The source made the active and inactive calls.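 Rule for the calls, unless noted: active = inhibition at or above 50% at 10 µM; inactive = inhibition below 50%.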

A short description of experiment [1]: inhibitors of TNFa-induced NFkB p65 translocation, primary screen, imaging, HUVEC, MLSMR starter and 10KST1 sets (AID 438;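 active = inhibition above 20% together with a positive visual image hit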;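 note: compound added about 3h40 before a 20 min TNFalpha stimulation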;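 for inhibition: signal is the nuclear over cytoplasmic p65 intensity ratio per well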). Particulars: HUVEC TNFa-induced p65 nuclear translocation; cell count: measured here: nuclei count (cytotoxicity indicator), at 2.08 µM; inhibition: at 2 µM, stronger effect = higher value, 0% TNFa-plus-vehicle, 100% no-TNFa wells.
Experiment [2] is described as follows: inhibitors of mutant huntingtin aggregation, primary screen, imaging, exon1htt(103Q)mCFP cells, high-content imaging (AID 483;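 active = visual image review flags a hit and inhibition of aggregation exceeds 20%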;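 note: compound exposure lasted 3 days before fixation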;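 for nuclei count: percent of the per-plate median nuclei count of sample wells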). Particulars: exon1htt(103Q)mCFP cell line, aggregate imaging, at 2 µM; inhibition of aggregation: stronger effect = higher value; nuclei count: measured here: cell count, toxicity.
The nature of experiment [3]: inhibitors of E-selectin induction by TNFa, primary screen, imaging, HUVEC, immunofluorescence, MLSMR starter and 10KST1 sets (AID 487;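 active = visually confirmed hit in the image check and inhibition above 20%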;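 for inhibition: signal is fraction of cell area covered by stained E-selectin grains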;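 for nuclei count: 100% = median nuclei count of all wells on the same plate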). The note with it: HUVEC TNFalpha-induced E-selectin immunofluorescence imaging, at 2 µM; inhibition: stronger effect = higher value; nuclei count: measured here: cell number, toxicity.
Experiment [4] concerns the target Voltage-gated potassium channel subunit beta-2 (Rattus norvegicus) (UniProt P62483). The experiment can be described thus: KvBeta enzyme negative modulators, primary screen, biochemical, NADPH fluorescence (AID 622;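 active = fluorescence slope higher than the sample average by over 3 SD, cut at about -0.22 in these data, passing the limit was not always enough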;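 note: slope of raw intensity against log time taken from 70 to 1610 s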). The note with it: recombinant KvBeta, 4-cyanobenzaldehyde reduction, at 10 µM, stronger effect = higher value.
Experiment [5] shares this target. In words: KvBeta positive modulators, primary screen, biochemical, NADPH fluorescence (AID 623;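 active = NADPH fluorescence slope more negative than the mean of all samples by about 3 SD, 99.7% confidence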;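 note: fluorescence intensity change per second fitted from 20 to 320 s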). Particulars: Recombinant KvBeta, NADPH fluorescence decrease slope, 10 min; at 10 µM; stronger effect = lower value.
Experiment [6] has as its target Muscarinic acetylcholine receptor M4 (Homo sapiens) (UniProt P08173). In words: compounds altering M4/GIRK thallium flux, either direction, primary screen, M4 allosteric agonist project, cell-based, HEK293 M4/GIRK, BTC-AM (AID 625;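 active = fluorescence slope after compound addition differing from the mean of all tested samples at 99.7% confidence, mostly higher but some lower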;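 note: thallium influx through GIRK channels coupled to M4 in HEK293 cells with BTC-AM dye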). Particulars: at 10 µM, actives lie on both sides. The method in brief: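 System: HEK293 cells with M4 receptor and GIRK channels | Incubation: Cells overnight at 37 °C, BTC-AM loading 1 h, reads 2 min total | Technique: Kinetic BTC-AM fluorescence sampled at 1 Hz, 10 s pre-addition baseline | Measure: Post-addition slope, 15–24 s, of baseline-normalized fluorescence | Control set: Carbachol positive, DMSO negative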

Experiment [7] is described as follows: inhibitors of Sendai virus-induced IRF3 signaling, primary screen, TLR/RLR signaling modifier project, cell-based, Sendai virus stimulus, luciferase, 10K MLSCN set (AID 602276).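 Note: firefly luciferase from ISG56 promoter only with Renilla not read in this screen; 0% = Sendai virus plus DMSO and 100% = medium plus DMSO without virus.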 The note with it: HEK293 RL24 IRF3 luciferase reporter, at 10 µM, stronger effect = higher value.
The nature of experiment [8]: inhibitors of poly I:C-induced TLR3 signaling, primary screen, cell-based, poly I:C stimulus, luciferase, 10K MLSCN set (AID 602277;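 active = inhibition of the reporter signal at or above 50%; inactive = inhibition below 50%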). Particulars: HEK293-TLR3 RL24 IRF3 luciferase reporter, at 10 µM, stronger effect = higher value. For orientation: In a reporter assay the amount or activity of a reporter protein is the signal.

Voltage-gated potassium channel subunit beta-2 (Rattus norvegicus), sequence (P62483 whole entry, looked up): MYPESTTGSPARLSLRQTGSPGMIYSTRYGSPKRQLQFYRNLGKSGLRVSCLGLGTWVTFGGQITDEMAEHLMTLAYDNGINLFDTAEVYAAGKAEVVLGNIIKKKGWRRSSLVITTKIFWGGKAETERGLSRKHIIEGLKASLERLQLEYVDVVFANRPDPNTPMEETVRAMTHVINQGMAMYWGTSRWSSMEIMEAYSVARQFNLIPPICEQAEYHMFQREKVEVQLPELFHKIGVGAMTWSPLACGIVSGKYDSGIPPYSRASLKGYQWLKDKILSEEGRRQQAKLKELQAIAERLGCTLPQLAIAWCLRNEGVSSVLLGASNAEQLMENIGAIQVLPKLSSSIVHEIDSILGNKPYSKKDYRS
Muscarinic acetylcholine receptor M4 (Homo sapiens), sequence (P08173 whole entry, looked up): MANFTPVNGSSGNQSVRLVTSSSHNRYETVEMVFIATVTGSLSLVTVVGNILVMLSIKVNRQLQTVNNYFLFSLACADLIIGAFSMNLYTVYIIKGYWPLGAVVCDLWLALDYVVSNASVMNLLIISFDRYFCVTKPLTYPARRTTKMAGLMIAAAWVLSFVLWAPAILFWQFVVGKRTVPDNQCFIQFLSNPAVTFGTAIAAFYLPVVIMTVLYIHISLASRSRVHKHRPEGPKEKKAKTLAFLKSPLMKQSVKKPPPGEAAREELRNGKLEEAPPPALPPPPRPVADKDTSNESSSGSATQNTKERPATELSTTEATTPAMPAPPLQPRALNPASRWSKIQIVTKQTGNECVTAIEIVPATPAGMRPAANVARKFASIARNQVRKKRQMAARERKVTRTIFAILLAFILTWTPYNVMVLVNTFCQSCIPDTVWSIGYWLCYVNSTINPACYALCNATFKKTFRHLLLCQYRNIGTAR

In the case of `COC(=O)Cn1cnc2c(nnn2-c2ccc(C)cc2)c1=O`, in experiment [1], the cell count came to 257. Besides, the inhibition was 8.9% (inactive) in experiment [1], -78.1% (inactive) in experiment [3], -7.22% (inactive) in experiment [7] and 1.35% (inactive) in experiment [8]. The inhibition of aggregation in experiment [2] was -6.9% (inactive). Moreover, the nuclei count in experiment [2] came out at 100%; in experiment [3], 106%. Moreover, the fluorescence slope in experiment [4] is -0.287 (inactive); in experiment [6], 0.00635 (inactive). In experiment [5], the NADPH fluorescence slope was -3.1e-05 (inactive).
Consider `C=CCOc1cccc(C2/C(=C(\O)c3ccc(F)cc3)C(=O)C(=O)N2CCN(C)C)c1` (centres undefined), for which, in experiment [1], the cell count is 699. The inhibition in experiment [1] is -12.1% (inactive); in experiment [3], 33.3% (inactive); in experiment [7], 8.26% (inactive); in experiment [8], 15.2% (inactive). Moreover, the inhibition of aggregation in experiment [2] was 20.1% (inactive). In addition, the nuclei count in experiment [2] is 82.8%; in experiment [3] it was 99.1%. The fluorescence slope in experiment [4] was -0.493 (inactive); in experiment [6] it was 0.00287 (inactive). Also, in experiment [5], the NADPH fluorescence slope is -0.000177 (inactive).
As to `COc1ccccc1S(=O)(=O)n1cc(Cc2ccccc2)c(N)n1`, in experiment [1], the cell count stood at 341. For the same compound, the inhibition was -21.8% (inactive) in experiment [1], -28.1% (inactive) in experiment [3], 3.66% (inactive) in experiment [7] and 31.1% (inactive) in experiment [8]. The inhibition of aggregation in experiment [2] was 0.9% (inactive). Moreover, the figures for the nuclei count in experiment [2] and in experiment [3] were 89% and 114%, respectively. The fluorescence slope was -0.493 (inactive) in experiment [4] and 0.0055 (inactive) in experiment [6]. In addition, the NADPH fluorescence slope in experiment [5] is -1.1e-05 (inactive).
Take `Cc1ccc(S(=O)(=O)c2nc(-c3ccco3)oc2SCC(=O)NCC2CCCO2)cc1` (centres undefined): the cell count in experiment [1] was 822. Moreover, the inhibition in experiment [1] is -8% (inactive); in experiment [3] it was -16.1% (inactive); in experiment [7] it was 15.8% (inactive); in experiment [8], 18.5% (inactive). Besides, in experiment [2], the inhibition of aggregation was 4% (inactive). The nuclei count in experiment [2] was determined as 104%; in experiment [3], 109%. The fluorescence slope in experiment [4] is -0.458 (inactive); in experiment [6], 0.00374 (inactive). In experiment [5], the NADPH fluorescence slope was -4.2e-05 (inactive).
For the compound `Cc1noc(C)c1S(=O)(=O)Nc1c(C)n(C)n(-c2ccccc2)c1=O`, the cell count in experiment [1] is 410. Moreover, the inhibition in experiment [1] is 2.5% (inactive); in experiment [3] it was -5.4% (inactive); in experiment [7], 13.8% (inactive); in experiment [8] it was 22.3% (inactive). In addition, in experiment [2], the inhibition of aggregation was 33.5% (inactive). For the same compound, the nuclei count came to 84.8% in experiment [2] and 96% in experiment [3]. Further, the fluorescence slope was -0.472 (inactive) in experiment [4] and 0.00591 (inactive) in experiment [6]. In experiment [5], the NADPH fluorescence slope was 1.2e-05 (inactive).
As for `O=C(c1nc2n(n1)C(c1ccc(Cl)cc1)C=C(c1ccccc1)N2)N1CCOCC1` (centres undefined), the cell count in experiment [1] is 811. For the same compound, the inhibition is -3.9% (inactive) in experiment [1], 14.2% (inactive) in experiment [3], 9.43% (inactive) in experiment [7] and -4.24% (inactive) in experiment [8]. For the same compound, the inhibition of aggregation in experiment [2] was 10.6% (inactive). In addition, the nuclei count amounted to 126% in experiment [2] and 110% in experiment [3]. Further, the fluorescence slope in experiment [4] was -0.0865 (active); in experiment [6] it was 0.00624 (inactive). In addition, the NADPH fluorescence slope in experiment [5] is -1.6e-06 (inactive).
As for `COc1ccccc1C(=O)Nc1ccc(S(=O)(=O)N2CCOCC2)cc1`, the cell count in experiment [1] stood at 353. For the same compound, the inhibition was -6% (inactive) in experiment [1], -85.7% (inactive) in experiment [3], 10.8% (inactive) in experiment [7] and 0.189% (inactive) in experiment [8]. Besides, in experiment [2], the inhibition of aggregation was 21.1% (inactive). Besides, the nuclei count was 61.9% in experiment [2] and 105% in experiment [3]. The fluorescence slope was -0.571 (inactive) in experiment [4] and 0.00422 (inactive) in experiment [6]. The NADPH fluorescence slope in experiment [5] is -5.6e-05 (inactive).
With `O=C(COC(=O)C1(c2ccccc2F)CCCC1)NC1CCS(=O)(=O)C1` (centres undefined), the cell count in experiment [1] came to 804. Moreover, the inhibition in experiment [1] was -6.9% (inactive); in experiment [3], -14.4% (inactive); in experiment [7] it was -1.97% (inactive); in experiment [8] it was 9.43% (inactive). In addition, the inhibition of aggregation in experiment [2] is -2.4% (inactive). Besides, the nuclei count was found to be 124% in experiment [2] and 106% in experiment [3]. For the same compound, the fluorescence slope is -0.578 (inactive) in experiment [4] and 0.00752 (inactive) in experiment [6]. Moreover, in experiment [5], the NADPH fluorescence slope was -7.2e-06 (inactive).
As for `Cc1nnc(N(Cc2ccco2)C(=O)c2cccc(C#N)c2)s1`, in experiment [1], the cell count turned out to be 428. The inhibition was 7.3% (inactive) in experiment [1], 11.7% (inactive) in experiment [3], -0.114% (inactive) in experiment [7] and 5.23% (inactive) in experiment [8]. Moreover, the inhibition of aggregation in experiment [2] was 9.6% (inactive). Moreover, the nuclei count in experiment [2] was found to be 101%; in experiment [3], 111%. Besides, the fluorescence slope in experiment [4] is -0.569 (inactive); in experiment [6], 0.00607 (inactive). For the same compound, the NADPH fluorescence slope in experiment [5] is -1.4e-05 (inactive).
For `CCOC(=O)c1ccc(NC(=O)N2CCN(CCc3ccccc3)CC2)cc1`, the cell count in experiment [1] is 361. For the same compound, the inhibition is 2.5% (inactive) in experiment [1], 20.3% (inactive) in experiment [3], 6.1% (inactive) in experiment [7] and -14.9% (inactive) in experiment [8]. The inhibition of aggregation in experiment [2] was 18.6% (inactive). Further, the nuclei count in experiment [2] is 84.1%; in experiment [3], 75.8%. Moreover, the fluorescence slope in experiment [4] is -0.475 (inactive); in experiment [6], 0.00422 (inactive). Further, in experiment [5], the NADPH fluorescence slope was -4.1e-05 (inactive).
As for `Cc1csc(NC(=O)c2cccc(S(=O)(=O)N3CCCCC3)c2)n1`, the cell count in experiment [1] was 352. Besides, the inhibition was 7.4% (inactive) in experiment [1], -30.5% (inactive) in experiment [3], -5.34% (inactive) in experiment [7] and 16.9% (inactive) in experiment [8]. Also, the inhibition of aggregation in experiment [2] was -9.9% (inactive). For the same compound, the results for the nuclei count in experiment [2] and in experiment [3] were 96.8% and 109%, respectively. Further, the fluorescence slope is -0.587 (inactive) in experiment [4] and 0.00964 (inactive) in experiment [6]. Also, the NADPH fluorescence slope in experiment [5] was -3e-05 (inactive).
Turning to `CCc1ccc2c(CN(CC)Cc3nc4ccccc4c(=O)[nH]3)cc(=O)oc2c1`, the cell count in experiment [1] was determined as 530. In addition, the inhibition in experiment [1] was 1.4% (inactive); in experiment [3], -23.3% (inactive); in experiment [7] it was 17.1% (inactive); in experiment [8], 26.9% (inactive). In addition, the inhibition of aggregation in experiment [2] was 2% (inactive). In addition, the nuclei count in experiment [2] came to 114%; in experiment [3] it was 107%. For the same compound, the fluorescence slope in experiment [4] was -0.57 (inactive); in experiment [6], 0.00486 (inactive). Also, in experiment [5], the NADPH fluorescence slope was 5.5e-06 (inactive).
Turning to `CCN(CC)CC(=O)Nc1ccc(-c2nc3cc(NC(=O)CN(CC)CC)ccc3o2)cc1`, the cell count in experiment [1] worked out at 621. The inhibition in experiment [1] was 4.9% (inactive); in experiment [3], 41.6% (inactive); in experiment [7] it was -12.5% (inactive); in experiment [8], 92.9% (active). Also, the inhibition of aggregation in experiment [2] is -13.9% (inactive). The nuclei count was 102% in experiment [2] and 100% in experiment [3]. Moreover, the fluorescence slope in experiment [4] is -0.0978 (inactive); in experiment [6] it was 0.00522 (inactive). Also, the NADPH fluorescence slope in experiment [5] was -3.8e-06 (inactive).
For `O=C(O)c1cnn2c1NC(c1ccc(F)cc1)CC2C(F)(F)F` (centres undefined), in experiment [1], the cell count was determined as 613. The inhibition was 10.2% (inactive) in experiment [1], -85.7% (inactive) in experiment [3], 10.7% (inactive) in experiment [7] and 1.93% (inactive) in experiment [8]. The inhibition of aggregation in experiment [2] is -6.3% (inactive). For the same compound, the nuclei count in experiment [2] was found to be 99.2%; in experiment [3], 116%. Moreover, the results for the fluorescence slope in experiment [4] and in experiment [6] were -0.472 (inactive) and 0.00543 (inactive), respectively. Also, the NADPH fluorescence slope in experiment [5] is -4.5e-05 (inactive).
